# High-throughput results (PubChem BioAssay)
# CHO parental Ca: counter-screen: ATP calcium response change in parental CHO cells. parental CHO-K1, ATP-induced calcium, Fluo-8 fluorescence. 330,000 tested, 0.63% active. inhibition, % at 5.6 µM;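 active = inhibition above that plate's mean sample inhibition plus 3 SD, cut at about 26% in these data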
#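 Assay system – parental CHO cells · Reagent – ATP stimulus · Detection – intracellular calcium via Fluo-8 no-wash fluorescent dye · Evaluation – percent inhibition of ATP-evoked calcium rise, normalized to controls · Controls – ATP wells versus no-ATP DMSO wells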
# OX1R antag-1: OX1R (human) antagonism; 330,000 tested, 1.8% active; OX1R-expressing cells, FRET antagonist read-out; inhibition, % at 6.6 µM; in the data active = inhibition mostly above about 38%, no sharp cut-off; inactive = mostly below about 40%
# OX1R antag-2: human HCRTR1 antagonism | O43613 | CHO/OX1R cells, Fluo-8 calcium fluorescence, orexin A | inhibition, % at 5 µM | 330,000 tested, 0.43% active;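 active = inhibition above its plate's threshold, mean inhibition of all tested compounds on the plate plus 3 SD, cut at about 37% in these data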
# GPR7 antagonist: human neuropeptides B/W receptor 1 antagonism; GPR7-expressing cells, fluorescence antagonist assay; inhibition, % at 4.4 µM; 290,000 tested, 1.1% active; in the data active = inhibition above about 16%, passing the limit was not always enough;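 also: cells stimulated with the agonist NPW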
# Target sequence (P48145 whole entry, looked up): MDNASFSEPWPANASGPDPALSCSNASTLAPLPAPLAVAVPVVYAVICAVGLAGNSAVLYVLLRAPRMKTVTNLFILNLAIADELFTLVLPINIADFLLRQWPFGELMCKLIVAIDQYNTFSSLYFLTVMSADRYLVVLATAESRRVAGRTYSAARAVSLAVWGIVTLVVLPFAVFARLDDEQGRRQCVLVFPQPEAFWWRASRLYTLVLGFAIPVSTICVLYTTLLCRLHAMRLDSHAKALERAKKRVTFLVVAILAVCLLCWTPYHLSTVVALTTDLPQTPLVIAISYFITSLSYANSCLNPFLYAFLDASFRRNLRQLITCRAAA
# MPTP inh: blocks calcium-induced mitochondrial swelling; inhibition, % at 10 µM; AID 602449; 360,000 tested, 1.4% active; isolated mouse mitochondria, Ca2+ swelling absorbance, 30 min;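 active = inhibition of 50% or more, scaled per plate between neutral and stimulator controls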
# OX1R Ca confirm: confirmation of human orexin 1 receptor antagonists; shares compounds with OX1R antag-2; CHO/OX1R cells, orexin A calcium Fluo-8 fluorescence; inhibition, % at 5 µM; 1,100 tested, 38% active; in the data active = inhibition above about 29%
# CHO Ca triplic: signal in parental CHO cells, OX1R antagonist counter-screen | shares compounds with OX1R antag-2 | parental CHO-K1, ATP-induced calcium, Fluo-8 fluorescence | inhibition, % at 5.6 µM | 1,100 tested, 9.3% active | AID 492965;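 active = inhibition above a per-plate limit, the mean inhibition of that plate's test compounds plus 3 SD, cut at about 25% in these data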
# Numbers stand for hits; – = inactive; · = no result given. An excerpt weighted towards active compounds, which were near 3.8% of everything screened.
SMILES,CHO parental Ca,OX1R antag-1,OX1R antag-2,GPR7 antagonist,MPTP inh,OX1R Ca confirm,CHO Ca triplic
CC(=O)NC(C)C(=O)OCC(=O)Nc1ccc(Br)cc1 (configuration not stated),–,–,–,–,–,–,–
Cc1oc(/N=C/c2ccccc2)c(C#N)c1C,·,·,·,–,–,·,·
O=C1c2ccccc2-c2n[nH]c(=O)c3ccc(N4CCCCC4)c1c23,–,–,–,–,–,–,–
CC1(C(=O)NCc2ccccc2)CSCC(=O)N1C1CCN(Cc2ccccc2)CC1 (configuration not stated),·,·,·,·,–,·,·
O=C(Nc1ccncc1)c1cn(-c2ccccc2)nc1-c1cccs1,–,–,–,–,–,·,·
COc1ccc(CN2CCCC(CO)(Cc3ccc(F)cc3F)C2)cc1 (configuration not stated),–,–,–,–,–,·,·
Cc1sc(NC(=S)NC(=O)c2ccc(C(C)(C)C)cc2)c(C#N)c1C,–,–,–,–,–,·,·
C/C(N)=C(/C#N)C(=O)COC(=O)c1ccccc1Oc1ccccc1,–,–,–,–,–,·,·
CCCCCCCCn1c(=O)c(C(=O)OC)c(N)c2ccccc21,–,–,–,–,–,–,35
Cc1cc(C)c(S(=O)(=O)N2CCN(C(=O)C3CCCO3)CC2)c(C)c1 (configuration not stated),–,–,–,·,–,·,·
Cc1nc(SCc2ccc(OCCC(C)C)cc2)n[nH]1,–,–,–,–,–,·,·
COC1=C(Br)C(=O)c2ncccc2C1=O,·,·,·,·,–,·,·
O=C(Nc1ccc(Cl)cc1)Nc1ccccc1C(=O)NCc1ccco1,–,–,–,–,–,·,·
CNc1nc(-c2ccc([N+](=O)[O-])cc2)cs1,–,–,–,–,–,·,·
CCOC(=O)c1c(C)[nH]c(C)c1S(=O)(=O)NCc1ccc(OCC)cc1,–,–,–,–,–,·,·
Cc1cc(C)cc(N(CC(=O)Nc2ccc(-c3nc4ccc(C)cc4s3)cc2)S(C)(=O)=O)c1,–,–,37,–,–,–,–
CCN(CC)c1ccc(/C=c2/sc3nnc(-c4ccccc4C)n3c2=O)cc1,–,–,–,–,–,44,40
Clc1cccc(CNc2nnnn2-c2ccccc2)c1,–,–,45,–,–,–,–
COCCCNCCCOc1ccc(C(C)(C)c2ccccc2)cc1,–,–,–,–,–,·,·
N#Cc1cc2c(=O)n3ccccc3nc2n(-c2ccc(Cl)cc2)c1=O,–,–,–,–,–,·,·
CC(C)(C)OC(=O)[C@H](Cc1ccccc1)NC(=O)c1nc[nH]c1C(=O)NCc1ccccc1,–,–,–,–,–,·,·
Cc1nn(S(=O)(=O)c2cccs2)c(C)c1Sc1ccccc1,·,·,·,–,·,·,·
CCCCNC(=O)COC(=O)c1c2c(nc3ccccc13)/C(=C/c1cccs1)CC2,–,–,–,–,–,·,·
C[C@@H]1CN([C@@H](C)CO)S(=O)(=O)c2ccc(-c3ccc(C#N)cc3)cc2O[C@@H]1CN(C)Cc1ccccn1,·,·,·,·,–,·,·
CCN(CC)S(=O)(=O)c1cc(NC(=O)CCc2c(C)noc2C)ccc1C,–,–,–,·,–,·,·
SMILES,CHO parental Ca,OX1R antag-1,OX1R antag-2,GPR7 antagonist,MPTP inh,OX1R Ca confirm,CHO Ca triplic
CCC(c1nnnn1-c1c(C)cccc1C)N1CCN(c2ccccn2)CC1 (configuration not stated),·,·,·,·,–,·,·
CC(C)Oc1ccc(C2CC(=O)N(c3cccc(/C=C/C(=O)O)c3)C2=O)cc1 (configuration not stated),–,–,–,–,–,·,·
CC(C)(C)c1ccccc1OCC(=O)Nc1ccccc1C(=O)NCc1cccnc1,–,–,43,–,–,–,–
O=C(N/N=C/c1ccccn1)c1cc(-c2ccc(Br)cc2)nc2ccccc12,–,–,50,–,–,40,–
Cc1ccc([C@@H]2CC=C(C(=O)O)[C@H](c3ccc(C(C)(C)C)cc3)N2S(=O)(=O)c2ccc(C)cc2)cc1,–,–,–,·,–,·,·
COc1ccc(-c2noc(-c3cccs3)n2)cc1OC,–,–,–,–,–,·,·
COc1ccc(C(=O)NC(=S)NNC(=O)c2cccc(C)c2)cc1,–,–,–,·,·,31,–
Cc1cccc2c1cnn2C(=O)CCC(=O)NCc1ccc(F)cc1,–,–,50,–,–,–,–
CCC(=O)N1CCc2cc(S(=O)(=O)NCCC(=O)N3CCN(c4ccccn4)CC3)ccc21,–,–,–,–,–,·,·
